Measured values from ChEMBL document CHEMBL3616378 (J Med Chem, 2015).

How the values were obtained:
[1] = Clearance in Sprague-Dawley rat at 1 mg/kg, iv; assay type: ADME, organism-based; settings: in vivo
Procedure, shortened: (§1)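 Fasted male Sprague–Dawley rats (~250 g) received a single dose of compound dissolved in water and adjusted to pH 7–7.5 with NaOH, given iv, by oral gavage or ip. Serial blood samples (11–12 per rat) were drawn from a jugular vein catheter into EDTA and kept frozen. Plasma was mixed with methanol:water (1:1) containing an analogue internal standard for analysis. Mean plasma parameters are reported.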

[2] = target: T1, Metabotropic glutamate receptor 4 (Homo sapiens, UniProt Q14833); experiment: Antagonist activity at human recombinant mGlu4 receptor expressed in AV12 cells assessed as inhibition of glutamate-stimulated Ca2+ mobilization after 1 hr by FLIPR assay; assay type: functional, cell-based
[3] = Plasma concentration in Sprague-Dawley rat at 3 mg/kg, ip after 0.5 hrs; assay type: ADME, organism-based
Procedure, shortened: (§2)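 Separate experiment: single ip doses of 1, 3 and 10 mg/kg to rats, compound in water adjusted to pH 7–7.5 with NaOH; plasma (with csf) sampled at 0.5, 1 and 4 h; mean plasma concentrations ± SEM reported.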

[4] = target: T2, Metabotropic glutamate receptor 3 (Homo sapiens, UniProt Q14832); experiment: Displacement of [3H]-459477 from human recombinant mGlu3 receptor expressed in AV12 cells after 90 mins by liquid scintillation counting; assay type: cell-based
[5] = Tmax in Sprague-Dawley rat at 10 mg/kg, ip; assay type: ADME, organism-based; settings: in vivo
Procedure, shortened: (§3)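 Compound dissolved in water, pH adjusted to 7–7.5 with NaOH; single dose to fasted male Sprague–Dawley rats (~250 g) by oral gavage, intravenous or intraperitoneal route. Serial blood (11–12 samples per rat) from jugular vein catheter into EDTA tubes, centrifuged, frozen; 25 µL plasma mixed with methanol:water (1:1) containing analogue internal standard.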

[6] = target: T2, Metabotropic glutamate receptor 3; experiment: Agonist activity at wild type human recombinant mGlu3 receptor expressed in AV12 cells assessed as stimulation of Ca2+ mobilization after 1 hr by FLIPR assay; assay type: functional, cell-based
[7] = target: Metabotropic glutamate receptor 2 (Homo sapiens, UniProt Q14416, E273D); experiment: Agonist activity at human recombinant mGlu2 receptor E273D mutant expressed in AV12 cells assessed as stimulation of Ca2+ mobilization after 1 hr by FLIPR assay; assay type: functional, cell-based
[8] = Cmax in Sprague-Dawley rat at 10 mg/kg, ip; assay type: ADME, organism-based; parameters: dose 10 mg/kg, route intraperitoneal; settings: in vivo; procedure, shortened: as §1
[9] = target: T1, Metabotropic glutamate receptor 4; experiment: Agonist activity at human recombinant mGlu4 receptor expressed in AV12 cells assessed as stimulation of Ca2+ mobilization after 1 hr by FLIPR assay; assay type: functional, cell-based
[10] = target: Metabotropic glutamate receptor 3 (Homo sapiens, UniProt Q14832, D279E); experiment: Agonist activity at human recombinant mGlu3 receptor D279E mutant expressed in AV12 cells assessed as stimulation of Ca2+ mobilization after 1 hr by FLIPR assay; assay type: functional, cell-based
[11] = target: Metabotropic glutamate receptor 6 (Homo sapiens, UniProt O15303); experiment: Agonist activity at human recombinant mGlu6 receptor expressed in AV12 cells assessed as inhibition of forskolin-stimulated cAMP production after 1 hr by fluorescence assay; assay type: functional, cell-based
[12] = target: Metabotropic glutamate receptor 2 (Homo sapiens, UniProt Q14416, E273D/L300Q); experiment: Agonist activity at human recombinant mGlu2 receptor E273D and L300Q mutant expressed in AV12 cells assessed as stimulation of Ca2+ mobilization after 1 hr by FLIPR assay; assay type: functional, cell-based
[13] = target: Metabotropic glutamate receptor 2 (Homo sapiens, UniProt Q14416); experiment: Agonist activity at wild type human recombinant mGlu2 receptor expressed in AV12 cells assessed as stimulation of Ca2+ mobilization after 1 hr by FLIPR assay; assay type: functional, cell-based
[14] = Half life in Sprague-Dawley rat at 1 mg/kg, iv; assay type: ADME, organism-based; settings: in vivo; procedure, shortened: as §1
[15] = Plasma concentration in Sprague-Dawley rat at 10 mg/kg, ip after 1 hr; assay type: ADME, organism-based; procedure, shortened: as §2
[16] = Plasma concentration in Sprague-Dawley rat at 3 mg/kg, ip after 4 hrs; assay type: ADME, organism-based; procedure, shortened: as §2
[17] = target: Metabotropic glutamate receptor 5 (Homo sapiens, UniProt P41594); experiment: Antagonist activity at human recombinant mGlu5 receptor expressed in AV12 cells assessed as inhibition of glutamate-stimulated Ca2+ mobilization after 1 hr by FLIPR assay; assay type: functional, cell-based
CYP2D6 = CYP2D6 (Homo sapiens, UniProt P10635); experiment: Inhibition of human CYP2D6 at 10 uM; assay type: ADME
Procedure, shortened: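 Inhibition of human CYP isoforms was measured with the compound tested at 10 µM.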

[18] = target: T2, Metabotropic glutamate receptor 3; experiment: Agonist activity at human recombinant mGlu3 receptor expressed in AV12 cells assessed as stimulation of Ca2+ mobilization after 1.5 hrs by FLIPR assay; assay type: functional, cell-based
[19] = Drug level in Sprague-Dawley rat cerebrospinal fluid at 1 mg/kg, ip after 0.5 hrs; assay type: ADME, organism-based; settings: read-out: Drug uptake
Procedure, shortened: (§4)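 Male Sprague–Dawley rats received single ip doses of 1, 3 or 10 mg/kg. Cerebrospinal fluid and plasma levels were determined at 0.5, 1 and 4 h. Mean csf concentration (nM ± SEM) is reported.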

[20] = Drug level in Sprague-Dawley rat cerebrospinal fluid at 10 mg/kg, ip after 4 hrs; assay type: ADME, organism-based; settings: read-out: Drug uptake; procedure, shortened: as §4
[21] = Drug level in Sprague-Dawley rat cerebrospinal fluid at 10 mg/kg, ip after 1 hr; assay type: ADME, organism-based; settings: read-out: Drug uptake; procedure, shortened: as §4
[22] = Drug level in Sprague-Dawley rat cerebrospinal fluid at 1 mg/kg, ip after 4 hrs; assay type: ADME, organism-based; settings: read-out: Drug uptake; procedure, shortened: as §4
[23] = Tmax in Sprague-Dawley rat at 3 mg/kg, ip; assay type: ADME, organism-based; settings: in vivo; procedure, shortened: as §3
[24] = Cmax in Sprague-Dawley rat at 1 mg/kg, iv; assay type: ADME, organism-based; parameters: dose 1 mg/kg, route intravenous; settings: in vivo; procedure, shortened: as §1
[25] = Plasma concentration in Sprague-Dawley rat at 1 mg/kg, ip after 1 hr; assay type: ADME, organism-based; procedure, shortened: as §2
[26] = target: Metabotropic glutamate receptor 8 (Homo sapiens, UniProt O00222); experiment: Antagonist activity at human recombinant mGlu8 receptor expressed in AV12 cells assessed as inhibition of glutamate-stimulated Ca2+ mobilization after 1 hr by FLIPR assay; assay type: functional, cell-based
[27] = Metabolic stability of the compound in mouse hepatocytes assessed as loss of compound at 2 uM; assay type: ADME, cell-based, Hepatocyte; settings: read-out: Drug degradation
Procedure, shortened: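 Hepatocytes from mouse, rat, dog and human; compound tested at 2 µM; percent loss of parent compound measured.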

[28] = target: Metabotropic glutamate receptor 7 (Homo sapiens, UniProt Q14831); experiment: Antagonist activity at human recombinant mGlu7 receptor expressed in AV12 cells assessed as inhibition of glutamate-stimulated Ca2+ mobilization after 1 hr by FLIPR assay; assay type: functional, cell-based
[29] = target: T2, Metabotropic glutamate receptor 3; experiment: Antagonist activity at human recombinant mGlu3 receptor expressed in AV12 cells assessed as inhibition of glutamate-stimulated Ca2+ mobilization after 1.5 hrs by FLIPR assay; assay type: functional, cell-based
[30] = Drug level in Sprague-Dawley rat cerebrospinal fluid at 10 mg/kg, ip after 0.5 hrs; assay type: ADME, organism-based; settings: read-out: Drug uptake; procedure, shortened: as §4
[31] = target: Metabotropic glutamate receptor 3 (Homo sapiens, UniProt Q14832, Q306L); experiment: Agonist activity at human recombinant mGlu3 receptor Q306L mutant expressed in AV12 cells assessed as stimulation of Ca2+ mobilization after 1 hr by FLIPR assay; assay type: functional, cell-based
Rattus norvegicus = experiment: Antipsychosis activity in ip dosed Sprague-Dawley rat assessed as reduction of […] in horizontal ambulations administered 30 mins before PCP challenge measured after 60 mins; assay type: functional
[32] = Solubility of the compound in DMSO at 20 uM; assay type: physicochemical

T2 sequence (Q14832 whole entry): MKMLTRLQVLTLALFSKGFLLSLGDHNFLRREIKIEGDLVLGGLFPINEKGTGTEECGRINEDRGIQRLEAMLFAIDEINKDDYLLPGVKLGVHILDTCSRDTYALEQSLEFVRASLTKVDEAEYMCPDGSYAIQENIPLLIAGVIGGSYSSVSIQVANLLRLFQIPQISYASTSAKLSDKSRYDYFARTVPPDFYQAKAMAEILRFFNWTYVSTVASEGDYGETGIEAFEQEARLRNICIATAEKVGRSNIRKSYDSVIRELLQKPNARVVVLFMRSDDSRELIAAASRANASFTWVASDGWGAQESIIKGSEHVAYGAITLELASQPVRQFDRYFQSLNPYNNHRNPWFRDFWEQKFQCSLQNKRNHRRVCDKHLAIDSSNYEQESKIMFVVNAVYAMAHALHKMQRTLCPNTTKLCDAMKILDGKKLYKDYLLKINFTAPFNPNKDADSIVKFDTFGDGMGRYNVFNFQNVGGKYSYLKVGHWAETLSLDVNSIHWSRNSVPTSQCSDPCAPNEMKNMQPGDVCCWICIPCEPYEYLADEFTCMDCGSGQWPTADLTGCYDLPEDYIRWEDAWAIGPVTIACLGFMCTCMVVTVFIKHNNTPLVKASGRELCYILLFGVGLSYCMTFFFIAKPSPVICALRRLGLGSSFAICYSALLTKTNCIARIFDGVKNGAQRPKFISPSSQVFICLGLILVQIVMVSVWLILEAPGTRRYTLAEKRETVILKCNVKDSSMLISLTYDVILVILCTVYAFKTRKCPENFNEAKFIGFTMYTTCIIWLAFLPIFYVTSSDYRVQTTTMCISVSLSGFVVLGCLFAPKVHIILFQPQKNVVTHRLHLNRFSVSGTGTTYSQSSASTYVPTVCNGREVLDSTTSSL
T1 sequence (Q14833 whole entry): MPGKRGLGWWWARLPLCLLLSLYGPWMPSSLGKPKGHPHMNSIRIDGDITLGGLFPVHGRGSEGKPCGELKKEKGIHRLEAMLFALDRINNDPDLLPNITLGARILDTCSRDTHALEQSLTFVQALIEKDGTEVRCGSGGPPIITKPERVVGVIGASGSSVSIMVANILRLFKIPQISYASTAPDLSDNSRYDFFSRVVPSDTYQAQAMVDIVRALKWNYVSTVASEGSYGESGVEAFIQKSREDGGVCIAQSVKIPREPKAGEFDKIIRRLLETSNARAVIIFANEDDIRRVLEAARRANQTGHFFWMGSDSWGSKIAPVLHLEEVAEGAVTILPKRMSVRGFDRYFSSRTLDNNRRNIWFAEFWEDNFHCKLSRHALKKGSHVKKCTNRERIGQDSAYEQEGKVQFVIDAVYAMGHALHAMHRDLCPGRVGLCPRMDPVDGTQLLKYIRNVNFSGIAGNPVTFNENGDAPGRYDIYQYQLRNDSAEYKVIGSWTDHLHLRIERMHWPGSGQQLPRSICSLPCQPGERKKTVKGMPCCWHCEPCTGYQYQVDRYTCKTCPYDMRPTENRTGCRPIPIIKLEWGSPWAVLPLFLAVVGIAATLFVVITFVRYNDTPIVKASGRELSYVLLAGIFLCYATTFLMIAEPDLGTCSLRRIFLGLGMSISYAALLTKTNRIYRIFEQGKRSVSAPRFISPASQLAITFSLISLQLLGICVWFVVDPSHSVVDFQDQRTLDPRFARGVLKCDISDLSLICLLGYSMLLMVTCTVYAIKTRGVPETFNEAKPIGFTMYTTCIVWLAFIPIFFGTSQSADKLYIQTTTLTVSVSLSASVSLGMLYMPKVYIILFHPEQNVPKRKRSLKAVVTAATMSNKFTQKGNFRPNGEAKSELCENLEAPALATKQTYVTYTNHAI
Sequence of Metabotropic glutamate receptor 6 (O15303 whole entry): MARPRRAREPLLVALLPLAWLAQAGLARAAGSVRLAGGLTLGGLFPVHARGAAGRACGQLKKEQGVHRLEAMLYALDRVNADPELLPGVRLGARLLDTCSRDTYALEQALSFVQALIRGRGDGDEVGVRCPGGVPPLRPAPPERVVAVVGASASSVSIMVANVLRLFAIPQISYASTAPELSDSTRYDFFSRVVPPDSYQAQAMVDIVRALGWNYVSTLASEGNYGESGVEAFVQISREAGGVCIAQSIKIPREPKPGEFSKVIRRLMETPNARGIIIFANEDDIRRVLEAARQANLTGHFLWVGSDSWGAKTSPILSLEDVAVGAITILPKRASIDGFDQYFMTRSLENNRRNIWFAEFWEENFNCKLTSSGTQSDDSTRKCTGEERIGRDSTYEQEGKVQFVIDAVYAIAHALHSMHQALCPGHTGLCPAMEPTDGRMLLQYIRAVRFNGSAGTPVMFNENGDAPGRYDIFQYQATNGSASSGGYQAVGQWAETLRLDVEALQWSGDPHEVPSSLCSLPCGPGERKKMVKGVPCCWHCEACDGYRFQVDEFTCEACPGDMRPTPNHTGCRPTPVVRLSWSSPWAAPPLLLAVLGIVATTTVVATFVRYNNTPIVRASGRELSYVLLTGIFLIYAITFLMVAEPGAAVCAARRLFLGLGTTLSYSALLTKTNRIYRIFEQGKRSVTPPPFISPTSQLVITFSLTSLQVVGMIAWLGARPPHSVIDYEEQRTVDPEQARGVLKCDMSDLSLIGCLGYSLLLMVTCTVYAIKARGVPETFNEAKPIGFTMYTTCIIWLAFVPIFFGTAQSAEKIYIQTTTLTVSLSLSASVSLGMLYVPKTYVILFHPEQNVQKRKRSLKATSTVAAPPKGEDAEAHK
Sequence of Metabotropic glutamate receptor 8 (O00222 whole entry): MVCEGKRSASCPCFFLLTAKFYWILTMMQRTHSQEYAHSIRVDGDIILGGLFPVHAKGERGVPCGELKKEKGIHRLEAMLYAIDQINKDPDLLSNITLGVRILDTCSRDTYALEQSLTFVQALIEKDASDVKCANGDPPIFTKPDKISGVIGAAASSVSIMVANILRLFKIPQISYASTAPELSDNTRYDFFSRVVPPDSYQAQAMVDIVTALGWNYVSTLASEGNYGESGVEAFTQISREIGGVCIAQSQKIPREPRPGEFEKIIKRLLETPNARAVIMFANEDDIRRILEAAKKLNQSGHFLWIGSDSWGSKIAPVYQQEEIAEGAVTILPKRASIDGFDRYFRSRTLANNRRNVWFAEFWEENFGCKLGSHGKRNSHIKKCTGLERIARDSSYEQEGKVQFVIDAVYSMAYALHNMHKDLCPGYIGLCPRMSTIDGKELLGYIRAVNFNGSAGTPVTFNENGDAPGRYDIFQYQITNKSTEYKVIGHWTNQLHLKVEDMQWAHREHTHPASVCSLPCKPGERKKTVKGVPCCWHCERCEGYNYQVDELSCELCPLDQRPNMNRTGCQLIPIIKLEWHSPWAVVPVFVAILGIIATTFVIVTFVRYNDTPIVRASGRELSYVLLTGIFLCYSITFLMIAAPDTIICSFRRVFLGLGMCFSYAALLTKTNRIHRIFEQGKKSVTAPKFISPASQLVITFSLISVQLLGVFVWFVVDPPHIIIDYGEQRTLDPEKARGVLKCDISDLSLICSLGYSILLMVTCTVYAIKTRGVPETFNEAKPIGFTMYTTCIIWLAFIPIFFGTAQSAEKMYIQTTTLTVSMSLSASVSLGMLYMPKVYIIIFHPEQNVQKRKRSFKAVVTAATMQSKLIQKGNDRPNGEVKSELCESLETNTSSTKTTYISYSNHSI
Sequence of Metabotropic glutamate receptor 7 (Q14831 whole entry): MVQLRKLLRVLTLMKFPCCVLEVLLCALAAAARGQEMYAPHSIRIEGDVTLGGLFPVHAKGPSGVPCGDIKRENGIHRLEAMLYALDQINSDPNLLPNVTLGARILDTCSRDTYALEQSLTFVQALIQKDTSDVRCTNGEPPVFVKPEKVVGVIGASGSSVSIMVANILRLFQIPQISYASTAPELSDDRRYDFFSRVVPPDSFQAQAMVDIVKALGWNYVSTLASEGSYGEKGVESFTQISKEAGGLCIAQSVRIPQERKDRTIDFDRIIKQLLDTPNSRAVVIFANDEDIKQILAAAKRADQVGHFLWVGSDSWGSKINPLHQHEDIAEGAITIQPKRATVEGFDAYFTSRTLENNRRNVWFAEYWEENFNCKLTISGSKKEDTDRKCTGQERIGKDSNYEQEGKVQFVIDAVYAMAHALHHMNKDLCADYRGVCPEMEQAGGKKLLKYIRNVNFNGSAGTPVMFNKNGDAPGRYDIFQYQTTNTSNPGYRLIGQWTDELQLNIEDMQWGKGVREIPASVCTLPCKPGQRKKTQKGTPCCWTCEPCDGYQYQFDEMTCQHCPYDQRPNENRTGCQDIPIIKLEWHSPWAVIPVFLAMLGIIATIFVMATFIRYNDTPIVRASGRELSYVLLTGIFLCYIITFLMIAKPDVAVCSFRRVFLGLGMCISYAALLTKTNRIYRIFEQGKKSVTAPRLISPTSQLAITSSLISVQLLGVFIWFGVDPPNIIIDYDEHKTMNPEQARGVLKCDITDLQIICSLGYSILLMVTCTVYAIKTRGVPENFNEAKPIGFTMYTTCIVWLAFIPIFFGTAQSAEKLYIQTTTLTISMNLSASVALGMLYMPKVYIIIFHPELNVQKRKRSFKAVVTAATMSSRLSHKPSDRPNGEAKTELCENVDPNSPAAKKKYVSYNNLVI
Sequence of CYP2D6 (P10635 whole entry, canonical isoform): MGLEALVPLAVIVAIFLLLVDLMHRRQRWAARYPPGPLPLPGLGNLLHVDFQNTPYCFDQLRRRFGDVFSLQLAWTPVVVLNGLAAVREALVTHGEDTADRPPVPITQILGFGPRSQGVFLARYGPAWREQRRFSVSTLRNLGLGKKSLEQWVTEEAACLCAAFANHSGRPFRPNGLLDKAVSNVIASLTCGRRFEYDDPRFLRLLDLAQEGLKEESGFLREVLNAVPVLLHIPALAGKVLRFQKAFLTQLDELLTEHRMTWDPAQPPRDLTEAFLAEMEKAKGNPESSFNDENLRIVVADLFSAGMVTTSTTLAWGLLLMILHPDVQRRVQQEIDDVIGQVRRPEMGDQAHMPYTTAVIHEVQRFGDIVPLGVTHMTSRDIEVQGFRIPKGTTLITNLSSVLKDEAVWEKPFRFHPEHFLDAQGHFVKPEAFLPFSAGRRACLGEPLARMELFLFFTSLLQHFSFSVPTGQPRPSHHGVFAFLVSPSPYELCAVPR

clearance [1]: 12.3 mL/min/kg
IC50 [2]: > 12.5 µM
concentration at 0.5 h [3]: 10100 nM
Ki [4]: 0.156 µM
Tmax [5]: 30 min
EC50 [6]: 5.68 µM
EC50 [7]: 0.0463 µM
Cmax [8]: 31100 nM
EC50 [9]: > 25 µM
EC50 [10]: 2.18 µM
EC50 [11]: 3.45 µM
EC50 [12]: 0.0482 µM
EC50 [13]: 0.0201 µM
half-life [14]: 198 min
concentration at 1 h [15]: 23600 nM
concentration at 4 h [16]: 700 nM
IC50 [17]: > 12.5 µM
inhibition at 10 µM (CYP2D6): < 10%
EC50 [18]: > 25 µM
concentration at 0.5 h [19]: 48.8 nM
concentration at 4 h [20]: 86.7 nM
concentration at 1 h [21]: 272 nM
concentration at 4 h [22]: 9.7 nM
Tmax [23]: 19.8 min
Cmax [24]: 9540 nM
concentration at 1 h [25]: 3010 nM
IC50 [26]: > 12.5 µM
metabolised at 2 µM [27]: < 10%
IC50 [28]: > 12.5 µM
IC50 [29]: 25.2 µM
concentration at 0.5 h [30]: 235 nM
EC50 [31]: 2.83 µM
solubility at 20 µM [32]: > 10 mM
SMILES: N[C@@]1(C(=O)O)C[C@@H](Sc2nc[nH]n2)[C@H]2[C@H](C(=O)O)[C@H]21
ED50 (Rattus norvegicus): 1.2 mg/kg
